Laboratory results reported in ChEMBL document CHEMBL3414450, “Synthetic phenylethanoid glycoside derivatives as potent neuroprotective agents” (Eur J Med Chem, 2015).
Calls of active or inactive are those of the source. The rule behind the calls is not given here.

Columns and labels:
PC-12 [1] = test: Neuroprotective activity in rat PC12 cells assessed as decrease in 6-OHDA-induced apoptosis at 200 uM incubated for 6 hrs prior to 6-OHDA challenge measured after 24 hrs by annexin V/propidium iodide staining-based fluorescence microscopic analysis; assay type: functional, cell-based
Summary of the method: (§1)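 PC12 cells on coverslips (1×10^5/well) pretreated 6 h with compound, then given 100 μM 6-OHDA for 24 h at 37 °C. After two PBS washes, stained with Annexin V-FITC/PI, each diluted 1:100 in binding buffer and mixed 1:1. Imaged by fluorescence microscopy (ex 488; em 515–545 and 575–635 nm). Apoptotic and necrotic cells counted in five fields, three separate groups. Edaravone was the positive control.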

PC-12 [2] = test: Neuroprotective activity in rat PC12 cells assessed as decrease in H2O2-induced cell death at 100 uM incubated for 6 hrs prior to H2O2 challenge measured after 1 hr by MTT assay; assay type: functional, cell-based
Summary of the method: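 PC12 cells seeded at 1×10^5/well for 24 h. Pretreated 6 h with compound (100 μM; DMSO stock diluted in PBS), then challenged with 300 μM H2O2 for 1 h at 37 °C. MTT at 5 mg/mL for 4 h, DMSO solubilisation, A570. Survival is given as % of the PBS-treated control, mean ± SD, n = 3. Vitamin C was the positive control.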

[3] = Cytotoxicity against rat PC12 cells assessed as cell viability at 100 uM incubated for 6 hrs prior to PBS treatment measured after 1 hr by MTT assay; assay type: cell-based; conditions: pc-12, 1 h
PC-12 [4] = test: Neuroprotective activity in rat PC12 cells assessed as decrease in 6-OHDA-induced early and late apoptosis at 1.56 to 6.25 uM incubated for 6 hrs prior to 6-OHDA challenge measured after 24 hrs by annexin V/propidium iodide staining-based fluorescence microscopic analysis; assay type: functional, cell-based; summary of the method: as §1
PC-12 [5] = test: Neuroprotective activity in rat PC12 cells assessed as decrease in 6-OHDA-induced cell death incubated for 6 hrs prior to 6-OHDA challenge measured after 24 hrs by MTT assay; assay type: functional, cell-based
Summary of the method: (§2)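 PC12 cells seeded at 1×10^5/well for 24 h, pretreated 6 h with compound (6.25–100 μM; DMSO stock diluted in PBS), then exposed to 100 μM 6-OHDA for 24 h at 37 °C. Viability read by MTT (5 mg/mL, 4 h), DMSO, absorbance 570 nm. Expressed as % of the PBS-treated control, mean ± SD, n = 3.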

PC-12 [6] = test: Neuroprotective activity in rat PC12 cells assessed as decrease in 6-OHDA-induced intracellular ROS level incubated for 6 hrs prior to 6-OHDA challenge measured after 24 hrs by DCFH-DA dye-based spectrofluor analysis; assay type: functional, cell-based
Summary of the method: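 PC12 cells (1×10^5/well) pretreated 6 h with compound at several concentrations one day after seeding, then given 100 μM 6-OHDA for 24 h at 37 °C. Loaded with DCFH-DA (1:1000 in DMEM) for 30 min at 37 °C, 5% CO2, then washed three times with PBS. DCF fluorescence read at 488/525 nm in five fields per well. Untreated cells are set to 100%, mean ± SD, n = 3. Edaravone was the positive control.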

PC-12 [7] = test: Neuroprotective activity in rat PC12 cells assessed as decrease in 6-OHDA-induced cell death at 6.25 to 100 uM incubated for 6 hrs prior to 6-OHDA challenge measured after 24 hrs by MTT assay; assay type: functional, cell-based; summary of the method: as §2
PC-12 [8] = test: Neuroprotective activity in rat PC12 cells assessed as decrease in 6-OHDA-induced early and late apoptosis at 6.25 to 50 uM incubated for 6 hrs prior to 6-OHDA challenge measured after 24 hrs by annexin V/propidium iodide staining-based fluorescence microscopic analysis; assay type: functional, cell-based; summary of the method: as §1
PC-12 [9] = test: Neuroprotective activity in rat PC12 cells assessed as decrease in 6-OHDA-induced early and late apoptosis at 6.25 to 25 uM incubated for 6 hrs prior to 6-OHDA challenge measured after 24 hrs by annexin V/propidium iodide staining-based fluorescence microscopic analysis; assay type: functional, cell-based; summary of the method: as §1

Structure (SMILES) | Activity (PC-12 [2]) | Activity [3] | Activity (PC-12 [5]) | Activity (PC-12 [6]) | Activity (PC-12 [7]) | other results
CC1=NN(c2ccccc2)C(=O)C1 | – | – | – | – | – | Activity (PC-12 [1]): inactive
O=C(/C=C/c1ccc(O)c(O)c1)OCCc1ccc(O)c(O)c1 | Active | Non-toxic | Dose-dependent effect | Dose-dependent effect | – | Activity (PC-12 [4]): Active
O=C(/C=C/c1ccc(O)c(O)c1)O[C@H]1[C@H](O)[C@@H](O)[C@H](OCCc2ccc(O)c(O)c2)O[C@@H]1CO | Active | – | – | – | Active | –
COc1ccc(/C=C/C(=O)O[C@H]2[C@H](O)[C@@H](O)[C@H](OCCc3ccc(O)c(O)c3)O[C@@H]2CO)cc1OC | inactive | – | – | – | – | –
O=C(Cc1ccc(O)c(O)c1)O[C@H]1[C@H](O)[C@@H](O)[C@H](OCCc2ccc(O)c(O)c2)O[C@@H]1CO | Active | Non-toxic | Dose-dependent effect | Dose-dependent effect | – | Activity (PC-12 [8]): Active
COC(=O)[C@]1(OC)C[C@H](O)[C@@H](NC(=O)/C=C/c2ccc(O)c(O)c2)[C@H]([C@H](O)[C@H](O)CO)O1 | Active | Non-toxic | Dose-dependent effect | Dose-dependent effect | – | Activity (PC-12 [9]): Active
O=C(/C=C/c1ccc(Cl)cc1)O[C@H]1[C@H](O)[C@@H](O)[C@H](OCCc2ccc(O)c(O)c2)O[C@@H]1CO | Active | – | – | – | Active | –
O=C(/C=C/c1ccc(F)c(F)c1)O[C@H]1[C@H](O)[C@@H](O)[C@H](OCCc2ccc(O)c(O)c2)O[C@@H]1CO | Active | – | – | – | Active | –
OC[C@H]1O[C@@H](OCCc2ccc(O)c(O)c2)[C@H](O)[C@@H](O)[C@@H]1O | Active | – | – | – | Active | –
